Assay results from ChEMBL document CHEMBL4513216, “Probing the Open Global Health Chemical Diversity Library for Multistage-Active Starting Points for Next-Generation Antimalarials” (ACS Infect Dis, 2020).

Assay: Toxicity liver stage against HepG2, at 10uM
Format: cell-based
Design: test concentration 10 uM, cell line HepG2-A16-CD81EGFP
Settings: human, HepG2-A16-CD81EGFP cells; read-out: INHIBITION
How it was run: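 Uninfected HepG2-A16-CD81EGFP cells, 3 × 10^3 per well, 1536-well, plated on prespotted compound at 10 μM final, parasite-free screening media added to match infected plates; puromycin 10 μM positive, DMSO 0.5% negative; run in parallel with 48 h PbLuc assay at 37 °C, 5% CO2; viability by CellTiter-Glo luminescence, normalized to controls.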

SMILES | cytotoxicity at 10 µM
Cc1ccc(CN2C[C@@H]3C[C@H](C(=O)Nc4cccnc4)[C@H](C2)O3)cc1 | -83.8%
CC(C(=O)NC(N)=O)N1CCN(c2ccc(C#N)cc2F)CC1 (stereo not given) | -4.4%
NC(=O)CN1CCC(NC(=O)N2CCCC2c2ccsc2)CC1 (stereo not given) | 1.91%
Cc1noc(C)c1S(=O)(=O)N(CC(N)=O)CC(C)C | -6.46%
CC(C)(C)NC(=O)NC(=O)COc1nc(C(C)(C)C)no1 | -1.62%
CC(C)c1noc(OCC(=O)N(C)C(C)C)n1 | -12.6%
CNc1cc(C)nc(NC2CCCN(C3Cc4ccccc4C3)C2)n1 (stereo not given) | 0.403%
Cc1ncccc1CNCC1CCc2nnc(C(C)C)n2C1 (stereo not given) | -6.27%
NS(=O)(=O)CCNC(=O)CCc1cc(Br)cs1 | -3.39%
NC(=O)C1CN(C(=O)Cc2cccnc2)CCN(C2CCOCC2)C1 (stereo not given) | -9.58%
CC(C)c1nnsc1CNC(=O)C1CCN(C(C)C)CC1 | -8.05%
CCN1Cc2nccn2CC(COCc2csc(C)n2)C1 (stereo not given) | 3.86%
Cc1ccc(NS(=O)(=O)C=c2[nH]c(=O)n3cccc3c2=O)cc1 | -10.7%
CC(C)c1nc(C2CCCN2CCc2ccncc2)no1 (stereo not given) | -10.8%
COCC(=O)N(C)Cc1ccc(OCc2cccs2)cc1 | 1.73%
CCOC(=O)[C@]12CCCN(Cc3nccs3)C[C@H]1CN(CCN(C)C)C2 | -9.82%
CN(C)C(=O)N[C@H]1CN(C2CCOCC2)[C@@H]2CCCO[C@H]12 | -1.86%
Cc1ccc([C@]2(O)CC[C@H]3CN(Cc4cccnc4)C[C@H]32)nc1 | -12.6%
Cc1nc(C)n(CC2CCCN(Cc3ccc(C(N)=O)cc3)C2)n1 (stereo not given) | 0.818%
O=C1N(CC2CC2)CCC12CCN(c1ncccn1)CC2 | 3.77%
CCN1CC(CN(C)Cc2nc(-c3ccc(C)o3)oc2C)CC1=O (stereo not given) | 5.88%
CCSCc1ccc(C(=O)N2CCCN(CC(N)=O)CC2)cc1 | 10.5%

SMILES | cytotoxicity at 10 µM
CNC(=O)[C@H]1C[C@@H]2CCN(Cc3nccs3)C[C@H]2O1 | -75.9%
Cc1ccc(C)c(CC(=O)NC2CCCS(=O)(=O)C2)c1 (stereo not given) | -7.52%
COc1ccc(F)cc1-c1ccccc1CC1(C(=O)O)CCOCC1 | 5.57%
Cc1nc(Nc2ncccn2)cc(C2CCCN2Cc2ncc[nH]2)n1 (stereo not given) | -15.3%
CCc1nc(C)c(C(=O)NCCNc2ncccn2)s1 | -2.16%
N#Cc1ccnc(N2CCC(NCCN3CCOCC3)CC2)c1 | -43.4%
O=C(c1ccncc1)N1CCC2(CCCN(c3ncc(F)cn3)C2)C1 (stereo not given) | -105%
Cn1ncc2c(=O)[nH]c(CN(Cc3cccc(F)c3)C3CC3)nc21 | -13.1%
COc1cccc(-n2cc(CN(C)C(=O)c3cc[nH]n3)cn2)c1 | 16.3%
CSCC(C)(O)CNS(=O)(=O)c1ccc(F)cc1 (stereo not given) | -8.06%
COCC(C)NC(=O)c1sccc1-n1cnnn1 (stereo not given) | -0.132%
O=C(c1ccco1)N1C2CCC(O)(CC2)C1CN1CCOCC1 (stereo not given) | 6.93%
CC(C)CCN1CCN(C(=O)c2ccc(=O)[nH]n2)CC1 | -6.96%
COc1nccnc1N1CCN(Cc2cccc(C)c2)C(=O)C1 | -0.408%
Cc1noc(C2CCC3(CCN(C(=O)c4cnn(C)c4)CC3)O2)n1 (stereo not given) | 8.77%
O=S1(=O)c2cnccc2OC(COc2ccccc2)CN1CC1CC1 (stereo not given) | -1.16%
CCc1ccccc1NC(=O)c1cnn(C)c1C | -2.52%
O=S1(=O)CCC(n2cc(C3=CCN(CCn4cccc4)CC3)cn2)C1 (stereo not given) | -8.5%
O=C(c1ccco1)N1CCCC2(CN(Cc3cccs3)CCO2)C1 (stereo not given) | -2.3%
Cc1cn2c(=O)c(-c3ccnc(NC4CCOCC4)n3)cnc2s1 | -5.5%
O=C(CCNC(=O)c1ccc(Cl)cc1)NCc1nc(C2CC2)no1 | 0.648%
Cc1cccc(CN2CCCC2c2cccc(Nc3nccs3)n2)c1 (stereo not given) | 0.81%

SMILES | cytotoxicity at 10 µM
Cn1c(C2CCCN2C(=O)c2cn(CCN)nn2)nc2ccccc21 (stereo not given) | 3.76%
CC(NCc1cccc(COC2CCCC2)c1)c1cnn(C)c1 (stereo not given) | 4.34%
Cc1nccn1Cc1nnc(C2CCCN(c3cnccn3)C2)n1C (stereo not given) | 2.73%
O=C(Nc1nncs1)N1CCC(c2ccc(O)cc2)CC1 | -7.55%
CC(C)n1cc(CN(Cc2ccsc2)CC2CCCO2)cn1 (stereo not given) | -7.89%
COCCN1CCN(C(=O)c2ccc(C)cc2F)[C@H]2CS(=O)(=O)C[C@H]21 | -11.4%
CCC(NC(=O)C1CCN(S(C)(=O)=O)CC1)c1ccc(OC)cc1 (stereo not given) | -1.82%
CCOCc1nccc(-c2ccc(OCC)c(C(=O)O)c2)n1 | 2.55%
O=C(CCN1C[C@H]2CC[C@@H]1C2)N1CCN(c2cccc(Cl)c2)C(=O)C1 | 1.4%
CCC(NC(=O)C(C)(C)C)c1ccccc1C (stereo not given) | 2.3%
CCn1c(Cn2cncn2)nnc1C1CCN(CC2[C@H]3CNC[C@@H]23)CC1 (stereo not given in full) | 6.77%
CCOCC(O)CN1CCN(C(=O)C2CCC2)CC1 (stereo not given) | -11.8%
CNC(=O)NC(=O)CN1CCC(c2c[nH]c3ccc(OC)cc23)CC1 | 21.4%
CCc1cnc(CN(C(C)=O)C2CCN(CCc3cnn(C)c3)C2)o1 (stereo not given) | -5.85%
O=C(c1ccc(Cl)s1)N1CCC2(CNS(=O)(=O)c3cnccc3O2)C1 (stereo not given) | 15.5%
O=C(c1cnccn1)N1CCCC(Cc2ccccn2)C1 (stereo not given) | 6.95%
Cc1ccc(S(=O)(=O)NCCc2cccnc2)cc1C | 0.645%
CN1CCCC(CNC(=O)CN(C)S(=O)(=O)c2cccnc2)C1 (stereo not given) | 9.45%
Cc1cc(C)nc(Nc2cccc(C3CCCN(CC4CC4)C3)n2)n1 (stereo not given) | -11.3%
Cc1ccc(CN2CC[C@H]3[C@H]2CC(=O)N3c2cccnc2)o1 | 5.67%
Cc1cc(CN2CCC(N(C)Cc3noc(C4CC4)n3)C2)no1 (stereo not given) | 5.35%
Cn1ccc(C(=O)N2C[C@@H]3CCN(c4cccnc4)C[C@@H]3C2)n1 | -106%

SMILES | cytotoxicity at 10 µM
CCc1nnsc1C(=O)NCc1nnc2n1CCC2 | 0.371%
CCOc1ccc(C(F)(F)F)cc1NC(=O)NCc1noc(C)n1 | -5.1%
Cc1cccc(S(=O)(=O)N2CCC3(CC2)CC(N(C)C)CO3)c1 (stereo not given) | -126%
C1CC(N2C[C@@H]3COC[C@]3(COCC3CCOCC3)C2)C1 | -111%
COCC1c2c(cnn2C)CCN1C(=O)c1ccc2c(c1)OCO2 (stereo not given) | 3.74%
Cc1nc2c(C#N)cnn2c(C)c1CCC(=O)N(C)C(C)C(C)C (stereo not given) | -43.7%
COCCNC(=O)Cn1c(-c2ccc(Cl)cc2)nc(C)c(CCO)c1=O | -13.1%
Cc1nnc(NC(=O)CN2CCc3c(nc(C4CC4)n3C)C2)s1 | -8.51%
N#Cc1ccc(CS(=O)(=O)NC(=O)c2ccc3c(c2)COC3)cc1 | 3.65%
Cc1ccccc1CN1CCN(C(=O)CCn2ccccc2=O)CC1 | 3.57%
O=C(C1CCCO1)N1CCC(c2nc(-c3ccccc3)n[nH]2)CC1 (stereo not given) | -10.9%
CCCNC(=O)CNc1cc(C(=O)NCC(F)(F)F)cc(F)c1C | 10%
Cc1noc(C)c1-c1cccc(C2CCCNC2)n1 (stereo not given) | -12.3%
COc1ncccc1CN1C[C@@H]2OCCN(CCN(C)C)[C@@H]2C1 | 11.8%
COc1nc2c(cc1C(=O)N1CC[C@H](CO)[C@@H](O)C1)CCC2 | -42.4%
Cc1n[nH]c(C2CN(C(=O)c3ccco3)CCO2)n1 (stereo not given) | -14.5%
CCc1nn(C)c(Cl)c1CN1CCC(c2cc(O)nc(C)n2)CC1 | -9.74%
CC(C)(C(=O)O)S(=O)(=O)c1ccc(Br)cc1 | 4.67%
O=C(O)c1cc(NS(=O)(=O)c2ccc(Br)s2)c(F)cc1F | -7.1%
Cc1cc(CN2CCN(CC(O)c3ccc4c(c3)OCO4)CC2)no1 (stereo not given) | -7.82%
O=C(Cc1ccc(Cl)s1)Nc1ccc2c(c1)C(=O)NC2=O | -7.19%
CSc1cccc(CN2CCC(CCC(=O)NC3CC3)CC2)c1 | 1.28%

SMILES | cytotoxicity at 10 µM
CC(NC(=O)NCc1cc(Br)cs1)c1ccccn1 (stereo not given) | -17.6%
C1=C(c2c[nH]c3ncccc23)CCN(Cc2nnc(C3CC3)o2)C1 | 30.7%
Cn1ccnc1CN1CCC(Cn2cc(-c3ccccc3)nn2)CC1 | 0.959%
CCOCC1CN(C(=O)Cc2ccsc2)Cc2ccnn2C1 (stereo not given) | -71.4%
COCCCN1CCc2cncnc2C1 | -9.68%
CC(C)CC(=O)N1CC(=O)c2sc(NCCc3ccccc3)nc2C1 | -0.501%
Cc1nc(Nc2cnccn2)cc(C2CN(C(C)C)C2)n1 | -27.1%
CC(C)N(C)C(=O)C1CCC(=O)N(CCc2cccc(F)c2)C1 (stereo not given) | -4.57%
CNCC[C@H]1CC(C)(C)Oc2ccc(C)cc21 | 0.526%
Cc1cccnc1CCNC(=O)[C@@]12CNC[C@@H]1CN(S(C)(=O)=O)C2 | -0.973%
CN1CCN(C(=O)C2CCCN2c2ncnc3ccsc23)CC1 (stereo not given) | 9.19%
Cc1nn(C)c2cn(C(C)C(=O)NCc3ccccn3)nc12 (stereo not given) | 11.1%
CCOC[C@]12COC[C@H]1CN(Cc1ccc3c(c1)OCO3)C2 | -119%
O=C(CN(CC(O)c1ccc(F)cc1)C1CC1)NCc1cccs1 (stereo not given) | 0.0428%
Cn1cc(CN2CCOC3(CCCN(C(=O)c4ccco4)C3)C2)cn1 (stereo not given) | -23.9%
CCOC(=O)c1nc(COc2c(C)occc2=O)no1 | 3.79%
CCC(=O)N1CCc2c(O)nc(C3CCCCN3C(=O)C3CC3)nc2C1 (stereo not given) | 3.3%
Cn1cc(-c2cnc(N3CCOCC3)nc2)cc1C(=O)N1CCOCC1 | 9.8%
CC(C)(C)c1nc(CN(Cc2cccs2)C2CCS(=O)(=O)C2)no1 (stereo not given) | -3.63%
CCN(CC)S(=O)(=O)N1CCCC(c2nccn2Cc2ccncc2)C1 (stereo not given) | 9.2%
NC(=O)C1CCN(CCc2ccc(NCc3cccnc3)cc2)CC1 | 8.02%
N#Cc1ccccc1OCCN1CCC(C(=O)N2CCOCC2)CC1 | -47.2%
